Measurements as given in the EternaBench riboswitch data.

System: MS2 coat protein
Test: apparent Kd, MS2 coat protein; higher = weaker binding; RNA-MaP array; FMN 200 µM where present
In short: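 Stalled E. coli RNA polymerase produced the designs on Illumina sequencing-chip clusters. SNAP-549-labelled MS2 coat protein was added from 0.7 or 1.5 nM, doubling to 3 µM, without and then with constant ligand, in 100 mM Tris-HCl pH 7.5, 80 mM KCl, 4 mM MgCl2, BSA, DTT, yeast tRNA and Tween-20. The apparent Kd is the median of filtered per-cluster fits of green signal normalised to red-channel RNA signal and control-cluster median Fmax.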

[1] = designed as: OFF switch for flavin mononucleotide, no ligand
[2] = ligand present: flavin mononucleotide, designed as: OFF switch for flavin mononucleotide
[3] = designed as: ON switch for flavin mononucleotide, no ligand
[4] = ligand present: flavin mononucleotide, designed as: ON switch for flavin mononucleotide

Sequence	apparent Kd [1]	apparent Kd [2]	apparent Kd [3]	apparent Kd [4]
GUGAGGUCAGGAUAUGCAUGGCGGGACUUGCGUCGUGGCGUGCAGAAGGGACAUGAGGAUCACCCAUGUGGAGU	157 nM	238 nM		
CGAUAAAGGUGAGGAUAUGAGAAUAGAAAGAAAUCAGAAGGCACACAUGAGGAUCACCCAUGUGAGUUCUUGAGAUUACAUGGU	14.9 nM	15.1 nM		
GCCGGGUGGGUAGGAUAUGGCUAUGUCUCAUUGCUAGAAGGACCAACUGCUACAUGAGGAUCACCCAUGUCGUAGUGCACCCGG			138 nM	28.9 nM
CAGGGUCGUAUUCAGCCCGUCCACAUGAGGAUCACCCAUGUCAAGGAUAUAGAUUAAAAUACAAGCUAGAAGGUGACGCUGGGU	14.3 nM	42.6 nM		
GGACCUCCUGAGGAUAUUGUAUCACCUGAUUGAUAAGAAGGCAGAACAUGAGGAUCACCCAUGUGGGUACUCGG	168 nM	145 nM		
AAAAAACAUGAGGAUCACCCAUGUGAGGAUAUGCAAAAAAAAAAAAAAAAAUAAAAAAGCAGAAGGCACAAAAA	63.4 nM	86.2 nM		
CAGCUCGUGUGAGGAUAUGCCGCCGUUUCGGCUGCAGAAGGUGCUACGUUACAUGAGGAUCACCCAUGUCUCUGUUGUUUCGUU			23.5 nM	20.6 nM
GCUAGUAUUGCAGGAUAUUGUGAAUAAUUAUUUCAAGAAGGGCAUAACAUGAGGAUCACCCAUGUCUUCCUUUUGAAUACUAGC	6.95 nM	6.51 nM		
GCAUUUUAUGCAGGAUAUUGUCUUUGGAUUAAACAAGAAGGGCAUAACAUGAGGAUCACCCAUGUUUUAUAGGUAUAUAUGUUC	14.2 nM	21.6 nM		
ACACAUGAGGAUCACCCAUGUAGCUGACGUCUGCGCCAGCCACAGGAUAUACGGCAACACAAACCGUAGAAGGGUGAUAAACAC			114 nM	23 nM
UUUAAAGGCACAUGAGGAUCACCCAUGUCCGGUACUAACAGACAGGAUAUGCAAGAUCCACUCAUGCAGAAGGGUCUGGCUUUU			463 nM	79.7 nM
GAGCUCGAUGAGAAGGGUUACAUGAGGAUCACCCAUGUCGACCUUGGCGUAACAGGAUAUCAUCGGGCUCAGUGCGUUGACACA	29.2 nM	171 nM		
UGGACGACCCGAGGAUAUCAAAGGCCCGGGUAAGUUCCUCAGACAUGAGGAUCACCCAUGUUAAAUGAGAAGGCGGGUAGCCGA	203 nM	268 nM		
CCUAAGGAGGCAGGAUAUAGUGUGGUGGCCGGGCUCCCACGGCGAGCGGCACUAGAAGGGUCGUUACAUGAGGAUCACCCAUGU			12.7 nM	11.6 nM
UUUCCGCGAGGAUAUACGGGCUGUGCUUUUCAUUUCUUACAACAUGAGGAUCACCCAUGUAGAAGGUGCUUCUU	208 nM	196 nM		
CAUUAAUUCAUUAUAGUAAUUUUACAGGAUAUGUAACAUGAGGAUCACCCAUGUAUUCUAGGUUAACAGAAGGGUAUUACUUGU	28.9 nM	20.7 nM		
AUAUCUCCCUAGAAGGUGGAACGACAAUUGCAUCACGUAGUUGGCGAUCCAAGGAUAUGGGACAUGAGGAUCACCCAUGUGGAU			16.4 nM	8.81 nM
ACAUGAGGAUCACCCAUGUGUACAUAGGAUAUUGAGGAUUAGGGAUGUUGUUUUGGAUUUGCCCACAAGAAGGAUGAAAGUGUU			9.68 nM	8.68 nM

Sequence	apparent Kd [1]	apparent Kd [2]	apparent Kd [3]	apparent Kd [4]
GUAGCAUUGAGAGGAUAUCCAUACCGGAAACGGACAUGAGGAUCACCCAUGUGGCGAAAGCCUUGGGAGAAGGCUCUAUGCUAC			4.35 nM	3.52 nM
GCAGCAAUCUAAAACAUGAGGAUCACCCAUGUCGAGAGAUAUGAGGAUAUGCAUCUGAAGAAGAUGCAGAAGGCAUUGUGCUGC			8.1 nM	6.15 nM
UUCACGUCAGGAUAUCCAUAUUUCCGAAAUAACGGUACUUUGGAGAAGGGACAUGAGGAUCACCCAUGUCCUCG		40.1 nM		
UUUUCGAACCGAGGAUAUCCUUAUAAGAAACAUGAGGAUCACCCAUGUAAAGGGAAUUAUUUGAAGGAGAAGGCGGAUUUUGUU			50.1 nM	32 nM
GUCAGCUCGUGAGGAUAUACAACACUGCUUCGGCAGUGUGUUAAGAUCACAUGAGGAUCACCCAUGUAGAAGGCACGAGCUGAU	7.69 nM	88.9 nM		
GUAUUUUAAGUAAGGAUAUACCUCUGGAAACAGAGGUAGAAGGUACAUGAGGAUCACCCAUGUUUCUCUUUUGG	17 nM	23.6 nM		
CAGAGGAUGUAAGGAUAUCGUCAGGAUAACUGACGAGAAGGUACAUGAGGAUCACCCAUGUAACUCUAAUAAUAAUAACCUCUG	11.7 nM	17.3 nM		
GCCAUCCUAUGAGGAUAUGACACCGAAACGGUGUCAGAAGGCAUGUCGAUAGACAUGAGGAUCACCCAUGUUUACAGGAUGGCA			132 nM	22 nM
UUUCUGUGAGGAUAUCAGUAGUAAAUAAAUAAAAUUACUACUGAGAAGGCACAUGAGGAUCACCCAUGUUCCUU	12.2 nM	29.7 nM		
GUUAAGGUAGGAUAUACGAUAAUAUAGGGUAGAUAUAUAACACAUGAGGAUCACCCAUGUAGAAGGACCAAGUG	41.5 nM	170 nM		
CGGAUCGCAUGAGGAUAUGGUCAGGUUUCCUGACCAGAAGGCAUGUCAUAAGACAUGAGGAUCACCCAUGUAGUUAAGAUCCGA			577 nM	40.2 nM
GCUACAUAUAUUAAGUAUGAUUAACUAGAAGGUAGAUACAUGAGGAUCACCCAUGUUAAGAGUUCUAAGGAUAUAGUUUGUAGC			113 nM	56.6 nM
AAAAAGUCAGGAUAUUCGGAAGGGAAAGCGCAAACCCAACCGAAGAAGGGACAUGAGGAUCACCCAUGUAAAAA	26.7 nM	39 nM		
AGCAUGGUAGGAUAUACGGAACAUUAGGGUUUGUUAUGUGGACAUGAGGAUCACCCAUGUAGAAGGGCCGUGCA	35.6 nM	67.5 nM		
AAAUUGUCAGGAUAUCCAACUAUACGAAAUAUAUAUACACAGGAGAAGGGACAUGAGGAUCACCCAUGUUUGAA	24.6 nM	19.1 nM		
CUUUUGUGAGGAUAUUGGUAGUAAAUAAAUAAAAUUACUACUGAGAAGGCACAUGAGGAUCACCCAUGUUCCUC	31.2 nM	221 nM		
AGAUGACAAAGUCAUCUCUGACAGACAUGAGGAUCACCCAUGUAGGAUAUGCUACUCAAAGAGUAGCAGAAGGACAUGUGUCUU	32.3 nM	183 nM		
GUAGCUACAUGAGGAUCACCCAUGUAGGAUAUCGCUAUUGUAAUCAUGAAACAUGAUUACAAUAGCGAGAAGGACGUUAGCUAC	6.31 nM	7.31 nM		
